# Screens as filed in PubChem BioAssay.
# Sampled rows, rich in hits. Any-hit rate of the full collection: about 1.4%.
# iPSC survival up = increases survival of single human iPS cells. hiPSC single-cell survival, ATPlite luminescence; 100% = ROCK inhibitor wells, 0% = DMSO. survival enhancement, % at 20 µM. 360,000 compounds, 0.044% hits. AID 602274; in the data active = survival enhancement above about 18%;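 note: cells exposed to compounds for 16 hours before the ATP read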
# SKN-1 inh = inhibitors of C. elegans SKN-1. C. elegans VP596 Pgst-4::GFP/RFP ratio, acrylamide-induced, 24 h. 360,000 compounds, 0.49% hits. AID 624304. inhibition, % at 21.8 µM;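 active = interference check ratio from 0.5 to 1.5 plus GFP to RFP signal ratio inhibition reaching or exceeding a fixed threshold, cut at about 30% in these data, passing the limit was not always enough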
# MT1-MMP act inh = MT1-MMP (human) activation inhibition; HT1080 RFP-PRO-GFP cells, GFP/RFP ratio fluorescence, overnight; percent of plate control window, DMSO zero; AID 651647; GFP/RFP ratio change, % at 20 µM; 360,000 compounds, 0.061% hits;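 active = GFP/RFP ratio change of at least 30% with cell ATP level not reduced by more than half and red fluorescence within 50% of control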
#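 system = RFP-PRO-GFP reporter HT1080 cells | dosing = 20 µM single dose, 1% DMSO | timing = overnight cell settling, then overnight compound exposure, 37 °C, 5% CO2 | read-out basis = GFP/RFP fluorescence ratio | controls = DMSO and RFP-L50D-GFP cell wells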
# NRP1-CendR mod = NRP-1/CendR interaction modulation; O14786; FAM-RPARPAR peptide binding to NRP-1, fluorescence polarization; inhibition, % at 25 µM; 360,000 compounds, 0.85% hits; AID 602438;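 active = inhibition or corrected inhibition above about 18%, plus a signal ratio from 0.5 to 1.5, limit read from the data, passing the limit was not always enough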
# Target sequence (O14786 whole entry, looked up): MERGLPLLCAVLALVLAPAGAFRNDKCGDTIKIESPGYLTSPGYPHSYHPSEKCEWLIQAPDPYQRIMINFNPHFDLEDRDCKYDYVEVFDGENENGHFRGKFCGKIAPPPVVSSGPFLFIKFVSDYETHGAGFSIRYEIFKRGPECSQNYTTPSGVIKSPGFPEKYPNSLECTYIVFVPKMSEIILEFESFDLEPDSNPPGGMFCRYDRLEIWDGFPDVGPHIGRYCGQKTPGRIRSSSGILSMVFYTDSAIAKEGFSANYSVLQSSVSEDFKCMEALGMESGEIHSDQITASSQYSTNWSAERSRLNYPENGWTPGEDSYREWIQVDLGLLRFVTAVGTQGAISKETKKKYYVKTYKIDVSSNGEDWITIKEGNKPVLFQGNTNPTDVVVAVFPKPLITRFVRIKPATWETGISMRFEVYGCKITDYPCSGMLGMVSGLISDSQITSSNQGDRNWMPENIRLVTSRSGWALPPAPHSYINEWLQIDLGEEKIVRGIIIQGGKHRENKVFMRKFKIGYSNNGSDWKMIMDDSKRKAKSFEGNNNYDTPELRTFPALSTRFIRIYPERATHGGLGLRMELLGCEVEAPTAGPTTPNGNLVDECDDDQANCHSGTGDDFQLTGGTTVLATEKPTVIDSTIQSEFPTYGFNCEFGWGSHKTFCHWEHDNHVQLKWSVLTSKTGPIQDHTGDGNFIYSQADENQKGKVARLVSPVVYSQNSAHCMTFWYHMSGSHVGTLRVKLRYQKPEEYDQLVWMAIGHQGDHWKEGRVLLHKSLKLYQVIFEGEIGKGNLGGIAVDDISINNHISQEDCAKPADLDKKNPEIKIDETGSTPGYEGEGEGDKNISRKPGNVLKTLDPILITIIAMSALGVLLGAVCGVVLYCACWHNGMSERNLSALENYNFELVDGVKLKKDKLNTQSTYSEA
# Hits are given with their value; i = inactive; nt = not tested or not shown.
SMILES,iPSC survival up,SKN-1 inh,MT1-MMP act inh,NRP1-CendR mod
O=C(N/N=C/c1ccc(OC(=O)c2ccccc2Br)cc1)c1ccccn1,i,i,i,i
COc1cccc(NC(=O)CCNS(=O)(=O)c2cccc3nonc23)c1,i,i,i,i
NC(=S)N=Nc1c(O)cc(O)c2[nH]c(=O)ccc12,i,i,i,42
COc1ccc(NC(=O)CSc2n[nH]c(C)c2[N+](=O)[O-])cc1,i,i,i,i
CC(C)C[C@H](NC(=O)c1[nH]cnc1C(=O)N[C@@H](Cc1ccccc1)C(=O)OCc1ccccc1)C(=O)OCc1ccccc1,i,i,i,20
Cc1ccc(C(C)C)cc1NC(=O)Nc1ccc([N+](=O)[O-])cc1,i,i,i,i
O=C1c2oc3ccccc3c(=O)c2C(c2cccnc2)N1CCCN1CCOCC1 (stereo not drawn),i,i,i,36
COc1ccc(CN2CCC(C(N)=O)CC2)cc1OCc1ccccc1,i,i,i,i
CC(C)OP(=O)(c1ccc(N(C)C)cc1)C(Nc1ccccc1)c1ccccc1 (stereo not drawn),i,i,i,31
CCC1(C)Cc2c(C#N)c(SC)nc(N3CCOCC3)c2CO1 (stereo not drawn),i,i,i,i
CC(C)(C)OC(=O)[C@H](CCCCN)NC(=O)c1[nH]cnc1C(=O)N[C@@H](Cc1ccccc1)C(=O)OCc1ccccc1,i,i,i,28
COc1cc(NC(=O)CSc2nccc(=O)[nH]2)c(C)cc1[N+](=O)[O-],i,i,i,i
Cc1nc2ccccc2cc1OCc1ccc(Cl)cc1,i,89,i,i
O=C(NCCCN1CCCCCC1)c1ccc(CS(=O)(=O)Cc2ccccc2F)o1,28,i,i,30
COc1cccc(C2=CC(=O)CCC2)c1,i,i,i,i
CCOC(=O)C1CCN(C(=O)c2ccc(Cl)c(S(=O)(=O)N3CCCC3)c2)CC1,i,i,i,30.4
O=C(c1cc(-c2ccccc2)on1)N1CCc2ccccc2C1,i,37,i,i
COc1ccc2cc(C(=O)N3CCCCCC3)sc(=O)c2c1OC,i,i,i,i
COc1ccccc1Oc1ccc(S(=O)(=O)N2CCCC2)cc1,i,i,i,i
C[C@@]12C(=O)N(CC3CCCO3)CC(=O)N1[C@@H]1c3ccccc3OC[C@@H]1[C@@H]2c1ccccc1 (stereo partly drawn),i,i,i,i
Cc1ccc(C)c(N2C(=O)c3ccc(C(=O)Nc4ccccn4)cc3C2=O)c1,i,i,i,22
Fc1ccc(CNC(=S)NC2CCCCC2)cc1,i,i,i,i
CC(=O)Nc1ccc2c(c1)-c1ccc(F)cc1C2,i,i,i,i
CN(CC(=O)NCCc1ccccc1)S(=O)(=O)c1cccs1,i,i,i,i
O=C(CSc1nccn1Cc1ccc(F)cc1)NC1CCCCC1,i,i,i,24.8
SMILES,iPSC survival up,SKN-1 inh,MT1-MMP act inh,NRP1-CendR mod
N/C(=N\OC(=O)c1ccc(Cl)cc1Cl)c1ccc(Cl)cc1,i,i,nt,30
Cc1ccc(-n2c(C)nnc2SCC(=O)N2CCOCC2)cc1,i,i,i,i
CC(/C=N/Nc1nc(C)cc(=O)[nH]1)=C\c1ccccc1,i,i,i,i
CN1C(=O)N(c2cccc3ccccc23)C(n2cncn2)C1(C)C (stereo not drawn),i,i,i,i
COc1cccc(C(=O)O/N=C(\N)c2ccc([N+](=O)[O-])cc2)c1OC,i,i,i,25
Cc1ccsc1C(=O)Nc1cccc(-n2cnnn2)c1,i,i,i,i
O=C(N/N=C/c1cccnc1)c1cc(-c2ccccc2)nc2ccccc12,i,i,i,i
N/C(=N\OC(=O)c1cccc2ccccc12)c1cccnc1,i,i,i,i
COc1cccc(C2C(C(=O)NCc3ccccc3)=C(C)Nc3ncnn32)c1 (stereo not drawn),i,i,i,i
Cc1ccccc1S(=O)(=O)Nc1nc2ccccc2nc1NCCO,i,i,i,31
COc1ccc(N2CS(=O)CC2=O)cc1 (stereo not drawn),i,i,i,27
CC1(OC(=O)CCc2ccccc2)C(=O)C=C2C=C3CCCN3C=C2C1=O (stereo not drawn),i,i,i,48
O=C(Nc1nc2c(s1)CN(Cc1ccccc1)CC2)C1CCC1,i,i,i,i
CCOC(=O)c1c2c(n(Cc3ccccc3)c1C)C(=O)C(=O)c1ccccc1-2,i,i,i,32.4
C=CC[C@@H](CC(=O)N[C@@H](CO)Cc1ccccc1)C(=O)N[C@@H](COC(=O)[C@@H](CC=C)CC(=O)OC(C)(C)C)Cc1c[nH]c2ccccc12,i,i,i,i
C[C@H]1CN([C@@H](C)CO)C(=O)CCCn2cc(nn2)CO[C@@H]1CN(C)C(=O)Nc1ccc(N2CCN(C)CC2)cc1,i,i,i,21
CC(C)(C)[C@H]1CCC(=O)N([C@H](CSc2ccccc2)Cc2ccccc2)CC1,i,i,i,i
CCOC(=O)C1CCCN(Cc2ccc(OC)c(OCc3ccccc3)c2)C1 (stereo not drawn),i,i,i,23
O=S(=O)(Cc1ccc(Cl)cc1)Oc1ccc(Cl)cc1,i,46,i,i
O=S(=O)(c1ccc(N2CCCC2)cc1)C(F)(F)F,i,41.8,i,i
COc1cccc2c1cc1c(=O)n(CC(=O)N3CCCCCC3)nc(C)n12,i,i,i,24
COc1ccc(/C=N/NC(=O)Cc2csc(Nc3cccc(C(F)(F)F)c3)n2)cc1C,i,36.9,i,i
CC(C)C(Nc1ccc(S(=O)(=O)N2CCOCC2)cc1[N+](=O)[O-])C(=O)O (stereo not drawn),i,i,i,28
c1ccc(-c2ccccc2-c2nc(-c3ccncc3)no2)cc1,i,i,i,i
COC(=O)C1=C(CS(=O)(=O)c2cc(OC)ccc2OC)NC(=O)NC1c1ccc(O)c(OC)c1 (stereo not drawn),i,i,i,20
SMILES,iPSC survival up,SKN-1 inh,MT1-MMP act inh,NRP1-CendR mod
CCCCn1c(N)c(N(CCOC)C(=O)C2CCN(S(=O)(=O)c3ccc(F)cc3)CC2)c(=O)[nH]c1=O,i,i,i,i
CS(=O)(=O)c1ccc(C(=O)OCC(=O)NC23CC4CC(CC(C4)C2)C3)cc1[N+](=O)[O-],i,i,i,i
Oc1ccc(-c2nc3ncccn3c2Nc2ccc3c(c2)OCO3)cc1,i,i,i,24.2
Cc1cc(C)cc(OCCCn2ccnc2)c1,i,i,i,27.4
O=C(Nc1nc(-c2ccc(Cl)s2)cs1)c1ccco1,i,85,i,i
O=C(Nc1nc(-c2ccc(Cl)s2)cs1)c1cccs1,i,48,i,i
COCCNC(=O)c1cc(-c2ccccc2)nn1CC1CC(c2cccc([N+](=O)[O-])c2)=NO1 (stereo not drawn),i,i,i,31
CCCCNC(=O)Nc1cnn(CC)c1C(N)=O,i,i,i,i
Clc1ccccc1-c1nc(-c2cccnc2)no1,i,34,i,i
COc1ccc(NC(=O)CSc2nccn2-c2ccccc2)c(OC)c1,i,i,i,25.5
CCC(=O)c1c[nH]c(C(=O)NCc2cccnc2)c1,i,i,i,22
CCN1C(=O)C2C(c3ccccc3F)NC(Cc3ccc(O)cc3)(C(=O)OC)C2C1=O (stereo not drawn),i,37,i,i
